Screens (PubChem)
Rtt109 HAT inh: blocks Candida albicans Rtt109/Vps75 acetyltransferase activity; inhibition, % at 34.9 µM; Q5AAJ8; 0.16% of 330,000 active; purified Rtt109/Vps75, ThioGlo CoA-SH fluorescence, 4 h;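 active = inhibition of at least 50% in every replicate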
ASAP1 inh: blocks human ASAP1-stimulated Arf1 GTP hydrolysis; GDP FP detection; 0.19% of 360,000 active; Q9ULH1; AID 624377; inhibition, % at 16.5 µM; in the data active = inhibition above about 25%
Target sequence (Q9ULH1 325-724 limits assumed): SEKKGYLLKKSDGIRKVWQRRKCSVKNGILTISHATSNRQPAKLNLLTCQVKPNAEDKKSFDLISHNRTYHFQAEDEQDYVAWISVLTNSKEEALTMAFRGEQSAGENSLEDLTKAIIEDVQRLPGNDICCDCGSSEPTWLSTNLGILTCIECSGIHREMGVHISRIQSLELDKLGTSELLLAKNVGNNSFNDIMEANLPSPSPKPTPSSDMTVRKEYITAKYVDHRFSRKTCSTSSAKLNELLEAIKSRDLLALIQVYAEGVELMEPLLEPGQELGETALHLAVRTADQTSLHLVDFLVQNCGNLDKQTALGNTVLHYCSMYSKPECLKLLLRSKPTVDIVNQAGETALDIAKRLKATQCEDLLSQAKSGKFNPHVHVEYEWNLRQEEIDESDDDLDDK
Efflux pump mplx: inhibitors of Candida antifungal efflux pumps expressed in yeast; S. cerevisiae Candida pump triplex, Nile Red efflux; inhibition, % at 10 µM; 0.44% of 330,000 active;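 active = plate passing quality check with inhibition over a set limit, or well fluorescence over plate mean plus 4 SD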;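 also: Nile Red retained in pooled yeast measured as flow cytometry median fluorescence; higher means more Nile Red kept so more efflux inhibition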
FGF22 binding: FGF22 (human) thermal shift binding | Q9HCT0 | recombinant FGF22 thermal shift, SYPRO orange fluorescence; percent of sucrose octasulfate shift, DMSO zero | activity (Tm shift, normalised), % at 9.99 µM | 1.5% of 340,000 active;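 active = mean Tm shift, scaled 0 neutral to 100 positive control, at about 1.3% or above, every replicate too, limit read from the data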
ARFGAP1 inhibitor: inhibitors of rat ARFGAP1; Q62848; Arfgap1-stimulated ARF1 GTP hydrolysis, GDP FP detection; inhibition, % at 16.5 µM; 0.26% of 360,000 active; AID 651572;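 active = inhibition above a per-plate limit, mean inhibition of low control wells plus 3 SD, cut at about 25% in these data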
Target sequence (Q62848 1-136 limits assumed): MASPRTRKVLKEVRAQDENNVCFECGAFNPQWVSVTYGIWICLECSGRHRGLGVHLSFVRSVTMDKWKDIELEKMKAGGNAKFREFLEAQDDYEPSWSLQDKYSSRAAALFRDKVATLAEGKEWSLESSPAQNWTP
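system = rat Arfgap1 catalytic domain, aa 1-136 | technique = FP, GDP Alexa 633 tracer displaced from anti-GDP antibody, 620/688 nm | compound = one concentration, 16.5 µM, DMSO 1.26% | medium = HEPES-based buffer, pH 7.5 | timing = compound-enzyme preincubation 20 min, reaction 120 min, detection 60 min, 25 °C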
Cmpd fluor yeast: counter-screen for efflux pump inhibitors: compound fluorescence; shares compounds with Efflux pump mplx; S. cerevisiae AD/pABC3, flow cytometry; fluorescence ratio to DMSO, % at 10 µM; 4% of 1,700 active;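 active = fluorescence ratio to DMSO above its plate's cutoff, the plate mean ratio plus 5 SD, cut at about 210% in these data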;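 also: unstained yeast with no Nile Red so the signal is compound autofluorescence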
Mdr1 pump inh: blocks the Candida albicans Mdr1 efflux pump in yeast | shares compounds with Efflux pump mplx | 1% of 1,700 active | S. cerevisiae AD/CaMDR1, Nile Red efflux, flow cytometry | inhibition, % at 10 µM | AID 588518; in the data active = inhibition above about 26%;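 also: higher means more Nile Red retained so more efflux inhibition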
CaCdr2 efflux inh: Candida Cdr2 efflux pump inhibition. shares compounds with Efflux pump mplx. S. cerevisiae AD/CaCDR2, Nile Red retention, flow cytometry. Nile Red retention ratio vs DMSO, % at 10 µM. 4% of 1,700 active. AID 588520; in the data active = Nile Red retention ratio vs DMSO above about 190%;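 also: higher ratio means more blocking of Cdr2 efflux of the dye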
CaCdr1 efflux inh: Candida Cdr1 efflux pump inhibition; shares compounds with Efflux pump mplx; S. cerevisiae AD/CaCDR1, Nile Red efflux, flow cytometry; inhibition, % at 10 µM; 1% of 1,700 active; AID 588522;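 active = inhibition above the screen-wide mean plus twice its standard deviation, cut at about 32% in these data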
ASAP1 GAP conf: confirmation of human ASAP1 inhibitors; shares compounds with ASAP1 inh; ASAP1-stimulated Arf1 GTPase, GDP fluorescence polarization; inhibition, % at 16.5 µM; 37% of 620 active; AID 624431;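 active = mean inhibition over triplicates exceeds the hit threshold derived for the earlier primary screening run, cut at about 25% in these data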
ARFGAP1 confirm: rat ARFGAP1 inhibition, confirmed; 30% of 890 active; ARFGAP1-stimulated ARF1 GTP hydrolysis, GDP tracer FP; inhibition, % at 16.5 µM; shares compounds with ARFGAP1 inhibitor;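 active = average inhibition over triplicates above the hit cutoff set in the earlier primary screen, cut at about 25% in these data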
Each line names hits and unclear results; the compound was inactive in the other large screens (follow-up assays come after a bar, where shown); ! = a repeat was not active. An excerpt weighted towards active compounds, which were near 1.9% of everything screened.

O=C(N/N=C/C(Br)=C/c1ccccc1)c1ccc([N+](=O)[O-])cc1	ASAP1 inh 48 | ASAP1 GAP conf 78
CN(C)S(=O)(=O)c1ccc(NC=C(C#N)C#N)cc1	none
CO[C@H]1CN(C)C(=O)c2ccc(NS(C)(=O)=O)cc2OC[C@@H](C)N(CC2CC2)C[C@H]1C	none (no result: Rtt109 HAT inh, ASAP1 inh, Efflux pump mplx, ARFGAP1 inhibitor)
O=C(C[C@H]1C[C@H]2c3cc(NC(=O)NC4CCCCC4)ccc3O[C@H]2[C@@H](CO)O1)NCc1ccccn1	none (no result: Rtt109 HAT inh, ASAP1 inh, Efflux pump mplx, ARFGAP1 inhibitor)
CC1(C)CC(=O)/C(=C(\O)CCCN2C(=O)c3ccccc3C2=O)C(=NCC(=O)O)C1	none
CCOc1cc(C(=O)OC(C)C(=O)Nc2ccccc2OC)ccc1OCC(=O)N1CCOCC1 (stereo unspecified)	none (no result: Efflux pump mplx)
CCCS(=O)(=O)c1c(S(=O)(=O)CCC)c2cnccn2c1C(=O)c1ccc(Cl)cc1	ASAP1 inh 27 (no result: FGF22 binding) | ASAP1 GAP conf inactive
O=C(CN1CCN(CCOCCO)CC1)N1c2ccccc2Sc2ccc(Cl)cc21	Efflux pump mplx 1.4 (no result: ASAP1 inh, FGF22 binding, ARFGAP1 inhibitor) | Cmpd fluor yeast inactive | Mdr1 pump inh inactive | CaCdr2 efflux inh inactive | CaCdr1 efflux inh inactive
CCOC(=O)c1ccc(Nc2cc(C)nc(-c3ccccc3)n2)cc1	Efflux pump mplx 31, ARFGAP1 inhibitor 27 | Cmpd fluor yeast inactive | Mdr1 pump inh inactive | CaCdr2 efflux inh inactive | CaCdr1 efflux inh inactive | ARFGAP1 confirm inactive
CN(C)/C=C/C(=O)c1ccccc1	none
Cc1ccc(-c2cc(C(=O)NC3CCCCC3)no2)cc1	none
O=c1cc(-c2ccc(O)c(O)c2)oc2c1ccc1ccccc12	ASAP1 inh 24.7 | ASAP1 GAP conf inactive
COC(=O)C1=C(C)N(Cc2ccc(C(F)(F)F)cc2)C(=NCC2CC2)NC1c1ccccc1 (stereo unspecified)	none (no result: Rtt109 HAT inh, Efflux pump mplx)
O=C(NCc1ccccc1F)C1CCC(=O)N(Cc2ccc(Cl)cc2)C1 (stereo unspecified)	none
COc1cc(/C=C2\N=C(c3ccccc3)OC2=O)ccc1OCc1c(C)no[n+]1[O-]	Efflux pump mplx 10 (no result: FGF22 binding) | Cmpd fluor yeast inactive | Mdr1 pump inh inactive | CaCdr2 efflux inh inactive | CaCdr1 efflux inh inactive
O=C(CSc1nc2ccc(Nc3nc(N4CCOCC4)nc(N4CCOCC4)n3)cc2s1)Nc1ccccc1	none (no result: Rtt109 HAT inh, Efflux pump mplx)
COc1ccc(NC(=O)N[C@@H]2CC[C@H](CCNS(=O)(=O)c3ccccc3F)O[C@H]2CO)cc1	none (no result: Rtt109 HAT inh, ASAP1 inh, Efflux pump mplx, ARFGAP1 inhibitor)
CC(=O)c1c(N2CCN(Cc3ccccc3)CC2)[nH]c(-c2ccccc2)nc1=S	Efflux pump mplx 0.5 (no result: FGF22 binding) | Cmpd fluor yeast inactive | Mdr1 pump inh inactive | CaCdr2 efflux inh inactive | CaCdr1 efflux inh inactive
Oc1cccc(Nc2nc(-c3ccccc3)nc3ccccc23)c1	ASAP1 inh 26.8 | ASAP1 GAP conf 28.1
CC(C)Sc1cc(N2CCCC2)nc(-c2ccccc2Cl)n1	none (no result: FGF22 binding) | Cmpd fluor yeast inactive | Mdr1 pump inh inactive | CaCdr2 efflux inh inactive | CaCdr1 efflux inh inactive
COc1cc(/C=C/c2nc(-c3ccccc3O)n[nH]2)cc(OC)c1OC	ASAP1 inh 25 (no result: FGF22 binding) | ASAP1 GAP conf 31
CCOC(=O)Nc1ccc2c(c1)C(=NO)c1ccccc1-2	ASAP1 inh 27.6 (no result: Efflux pump mplx) | ASAP1 GAP conf inactive
Cc1ccc(CNS(=O)(=O)c2ccc3c(c2)CCN3C(=O)C2CCC2)cc1	none | Cmpd fluor yeast inactive | Mdr1 pump inh inactive | CaCdr2 efflux inh inactive | CaCdr1 efflux inh inactive
CCOC(=O)c1cccc(NC(=O)c2ccc(NC(=O)c3ccco3)cc2)c1	none | Cmpd fluor yeast inactive | Mdr1 pump inh inactive | CaCdr2 efflux inh inactive | CaCdr1 efflux inh inactive
COc1ccc(C(=O)/C=C/c2ccc(O)cc2)c(O)c1C/C=C(\C)CCC=C(C)C	Efflux pump mplx 1.3, ARFGAP1 inhibitor 25 | Cmpd fluor yeast inactive | Mdr1 pump inh inactive | CaCdr2 efflux inh inactive | CaCdr1 efflux inh inactive | ARFGAP1 confirm inactive
Cc1nn(CC(=O)Nc2nccs2)c(C)c1[N+](=O)[O-]	none
COc1ccccc1NC(=O)Cn1nnc(-c2ccccc2NC(=O)c2ccco2)n1	ASAP1 inh 28 (no result: FGF22 binding) | ASAP1 GAP conf inactive
O=Cc1ccc(-n2cncn2)cc1	Efflux pump mplx 1.0 (no result: Rtt109 HAT inh) | Cmpd fluor yeast inactive | Mdr1 pump inh inactive | CaCdr2 efflux inh inactive | CaCdr1 efflux inh inactive
